Published values pooled from the literature.
Protocols differ between the studies behind these lines.
Sample: plasma

| Structure (SMILES) | system | setting | Tmax |
| --- | --- | --- | --- |
| C[C@@H](Oc1ccc(S(C)(=O)=O)cc1C(=O)N1C[C@@H]2C[C@]2(c2cc(C(F)(F)F)on2)C1)C(F)(F)F | human | oral, 10 mg, single dose, fasted | 3.5 h |
| OC[C@H]1O[C@@H](c2cc(Cc3ccc(C4CC4)cc3)c(Cl)c3c2CCO3)[C@H](O)[C@@H](O)[C@@H]1O | human | oral, 0.3 mg, single dose, fed, healthy volunteers | 2 h |
| O=C(COc1ccc(Cl)cc1)NC12CC(c3nnc([C@H]4C[C@@H](OC(F)(F)F)C4)o3)(C1)C2 | human | oral, 260 mg, multiple doses, once daily, steady state, healthy volunteers | 3 h |
| CC1(C)CC[C@]2(NC(=O)C(C)(F)F)CC[C@]3(C)[C@H](C(=O)C=C4[C@@]5(C)C=C(C#N)C(=O)C(C)(C)[C@@H]5CC[C@]43C)[C@@H]2C1 | human | oral, 150 mg, single dose | 12 h |
| CC(=O)N(C)[C@H]1CCN(C(=O)c2cnc3c(c2)C[C@](C)(c2ccc(F)cc2)N3)C1 | male human | oral, 30 mg, multiple doses, once daily, steady state | 0.75 h |
| COc1ccc(-c2c(Nc3ccccn3)[nH]c3c(C4=CCCCC4)c(-c4ccccc4)nn3c2=O)cc1 | human | oral, 200 mg twice daily, multiple doses, patients | 1 h |
| COc1ccc2c(c1)CN(C(=O)CCN1CCC(Cc3ccccc3)CC1)CC[S@@+]2[O-] | male human | intravenous, 0.15 mg/kg, healthy volunteers | 0 h |
| CC(C)n1cc(C#N)c2cc(-n3cc(C(=O)O)cn3)ccc21 | human | oral, 25 mg, single dose, fasted, healthy volunteers | 3.26 h |
| N#Cc1cccc(-c2ccc3ncc(-c4cc(F)cc(F)c4)c(N4CCC(N)CC4)c3c2)c1O | male human | intravenous, 50 µg | 0.03 h |
